{"source": "paper PMC11451940", "about": "(RSC Medicinal Chemistry, 2024)", "key": {"[1]": {"system": "PC-3 cells (prostate adenocarcinoma)", "experiment": "MTT in vitro cytotoxicity, PC-3", "type": "cell-based, human", "details": "read-out: IC50 ± SD, PC-3", "outline": "(§1)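 MTT assay on ATCC human lines cultured per supplier instructions: A2780, A2780R, MCF-7, PC-3, A549, HOS and normal foetal fibroblast MRC-5. Exposure was 24 h for all lines; A2780 was also tested at 48 and 72 h. IC50 came from dose–response curves, given ± SD from triplicate experiments. Selectivity index = IC50(MRC-5)/IC50(A2780).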"}, "[2]": {"system": "A549 cells (lung adenocarcinoma)", "experiment": "MTT in vitro cytotoxicity, A549", "type": "cell-based, human", "details": "read-out: IC50 ± SD, A549", "outline": "as §1"}, "[3]": {"system": "A2780R cells (cisplatin-resistant ovarian carcinoma)", "experiment": "MTT in vitro cytotoxicity, A2780R", "type": "cell-based, human", "details": "read-out: IC50 ± SD, A2780R", "outline": "as §1"}, "[4]": {"system": "MRC-5 cells (human foetal fibroblasts)", "experiment": "MTT in vitro cytotoxicity, normal MRC-5", "type": "cell-based", "details": "for IC50: read-out: IC50 ± SD, MRC-5", "outline": "as §1"}, "[5]": {"system": "A2780 cells (human ovarian carcinoma)", "experiment": "MTT in vitro cytotoxicity, A2780", "type": "cell-based", "outline": "as §1"}, "[6]": {"system": "HOS cells (bone osteosarcoma)", "experiment": "MTT in vitro cytotoxicity, HOS", "type": "cell-based, human", "details": "read-out: IC50 ± SD, HOS", "outline": "as §1"}, "[7]": {"system": "MCF-7 cells (breast adenocarcinoma)", "experiment": "MTT in vitro cytotoxicity, MCF-7", "type": "cell-based, human", "details": "read-out: IC50 ± SD, MCF-7", "outline": "as §1"}, "[8]": {"system": "HeLa", "details": "72 h of incubation; cited from earlier work"}, "[9]": {"system": "PC3", "details": "72 h of incubation; cited from earlier work"}, "[10]": {"system": "HL60 cells", "details": "read-out: IC50 on HL60 cells; 48 h of incubation; cited from earlier work"}, "[11]": {"system": "3T3", "details": "72 h of incubation; cited from earlier work"}, "[12]": {"details": "read-out: IC50 ± SD, A2780, 72 h, 72 h incubation time, MTT"}}, "note": "Several values for one entry are separate records, joined by “and”; a condition that tells them apart may be missing. Equal entries are not always repeated. Where two headings read alike, the source gives them in different places.", "data": [{"smiles": "N.N.[Cl][Pt][Cl]", "note": "[Cisplatin]", "values": [{"measurement": "IC50", "setting": "[1]; 24 h of incubation, MTT", "value": "> 50", "unit": "µM"}, {"measurement": "IC50", "setting": "[2]; 24 h of incubation, MTT", "value": "> 50", "unit": "µM"}, {"measurement": "IC50", "setting": "[3]; 24 h of incubation, MTT", "value": "42.7 ± 3.8", "unit": "µM"}, {"measurement": "SI, selectivity index expressed as IC50(MRC-5)/IC50(A2780)", "setting": "[4]; 24 h of incubation", "value": 3.0}, {"measurement": "SI, selectivity index expressed as IC50(MRC-5)/IC50(A2780)", "setting": "[4]; 24 h of incubation, listed as cisplatin", "value": "≈ 3"}, {"measurement": "IC50", "setting": "[4]; 24 h of incubation, MTT, normal cells", "value": "46.1 ± 2.4", "unit": "µM"}, {"measurement": "IC50", "setting": "[5]; read-out: IC50 ± SD, A2780, 48 h, 48 h incubation time, MTT", "value": "6.5 ± 3.2", "unit": "µM"}, {"measurement": "IC50", "setting": "[5]; [12]", "value": "3.7 ± 0.2", "unit": "µM"}, {"measurement": "IC50", "setting": "[5]; read-out: IC50 ± SD, A2780, 24 h of incubation, MTT", "value": "15.2 µM and 15.4 µM"}, {"measurement": "IC50", "setting": "[6]; 24 h of incubation, MTT", "value": "> 50", "unit": "µM"}, {"measurement": "IC50", "setting": "[7]; 24 h of incubation, MTT", "value": "37 ± 2.2", "unit": "µM"}]}, {"smiles": "CC(C)=CCC1=C(O)C(=O)c2ccccc2C1=O", "note": "[Lapachol, 2-hydroxy-3-(3-methylbut-2-en-1-yl)naphthalene-1,4-dione]", "values": [{"measurement": "IC50", "setting": "[1]; Homo sapiens, PC-3, 24 h", "value": "> 50", "unit": "µM"}, {"measurement": "IC50", "setting": "[2]; Homo sapiens, A549, 24 h", "value": "> 50", "unit": "µM"}, {"measurement": "IC50 on HeLa", "setting": "[8]", "value": 19.04, "unit": "mg/L"}, {"measurement": "IC50 on PC3", "setting": "[9]", "value": 20.51, "unit": "mg/L"}, {"measurement": "IC50", "setting": "[10]", "value": 25, "unit": "µM"}, {"measurement": "IC50 on 3T3", "setting": "[11]", "value": 6.15, "unit": "mg/L"}, {"measurement": "IC50", "setting": "[3]; Homo sapiens, 24 h", "value": "> 50", "unit": "µM"}, {"measurement": "IC50", "setting": "[4]; Homo sapiens, MRC5, 24 h", "value": "> 50", "unit": "µM"}, {"measurement": "IC50", "setting": "[5]; Homo sapiens, A2780, 24 h, read-out: IC50 ± SD, A2780, 24 h of incubation, MTT", "value": "> 50", "unit": "µM"}, {"measurement": "IC50", "setting": "[5]; [12]", "value": "6.4 ± 0.8", "unit": "µM"}, {"measurement": "IC50", "setting": "[6]; Homo sapiens, HOS, 24 h", "value": "> 50", "unit": "µM"}, {"measurement": "IC50", "setting": "[7]; Homo sapiens, MCF7, 24 h", "value": "> 50", "unit": "µM"}]}]}
